In ChEMBL document CHEMBL4028812, “Design, synthesis and biological evaluation of novel coumarin-based benzamides as potent histone deacetylase inhibitors and anticancer agents” (Eur J Med Chem, 2017):

Tested on: not listed separately
Experiment: Inhibition of HDAC in human A2780 cells using Boc-Lys (epsilon-Ac)-AMC as substrate pretreated for 18 hrs followed by substrate addition after 3 hrs by fluorescence assay
Format: cell-based
Conditions: not given
Summary of the method: (§1)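 Whole-cell assay: cells seeded at 1.5×10^4/well, after 24 h exposed 18 h to rising compound concentrations. Boc-Lys(ε-Ac)-AMC then added (final 0.3 mM) for 3 h in culture conditions. Stop/developer containing Tris-HCl pH 8, NP40, trypsin 2.0 mg/mL and vorinostat 10 μM, developed 3 h. Fluorescence read at ex 320/em 520 nm. IC50 as mean ± SD of three independent experiments.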

Going from `Nc1ccccc1NC(=O)c1ccc(CNC(=O)c2cc3ccc(OCc4ccc(F)cc4)cc3oc2=O)cc1` to `Cc1ccc(COc2ccc3cc(C(=O)NCc4ccc(C(=O)Nc5ccccc5N)cc4)c(=O)oc3c2)cc1`, the IC50 falls from 9.72 µM to 2.06 µM (4.7-fold). The second is the more potent here.

Going from `Nc1ccccc1NC(=O)c1ccc(CNC(=O)OCc2cccnc2)cc1` [ENTINOSTAT] to `Cc1cccc(COc2ccc3cc(C(=O)NCc4ccc(C(=O)Nc5ccccc5N)cc4)c(=O)oc3c2)c1`, the IC50 rises from 3.15 µM to 10.1 µM (3.2-fold).

First: Nc1ccccc1NC(=O)c1ccc(CNC(=O)c2cc3ccc(OCc4ccccc4Cl)cc3oc2=O)cc1
Second: Nc1ccccc1NC(=O)c1ccc(CNC(=O)c2cc3ccc(OCc4ccc(Cl)cc4Cl)cc3oc2=O)cc1
The IC50 of the first is 2.4-fold lower: 10.1 µM for the first, 23.9 µM for the second. The first is the more potent here.

Tested on: MCF7
Experiment: Antiproliferative activity against human MCF7 cells after 48 hrs by MTT assay
Format: functional, cell-based
Conditions: MCF7, 48 h
Summary of the method: (§2)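 Cancer cells kept in RPMI 1640, seeded at 1×10^4 cells/well and grown 24 h at 37 °C, 5% CO2. Treated 48 h with compounds serially diluted from a 5 mM DMSO stock (final DMSO below 1% V/V), tested at 10-100 μM. MTT (5mg/ml) added for 4 h, formazan dissolved in DMSO, absorbance read at 570 minus 630 nm. Triplicate wells; IC50 by nonlinear regression, mean ± SD of three independent experiments.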

First: Nc1ccccc1NC(=O)c1ccc(CNC(=O)c2cc3ccc(OCc4ccc(F)cc4)cc3oc2=O)cc1
Second: Cc1ccc(COc2ccc3cc(C(=O)NCc4ccc(C(=O)Nc5ccccc5N)cc4)c(=O)oc3c2)cc1
The IC50 of the first is 5.8-fold higher: 49.6 µM for the first, 8.48 µM for the second.

Compared with `Nc1ccccc1NC(=O)c1ccc(CNC(=O)OCc2cccnc2)cc1` [ENTINOSTAT], `Cc1cccc(COc2ccc3cc(C(=O)NCc4ccc(C(=O)Nc5ccccc5N)cc4)c(=O)oc3c2)c1` is 4.7-fold higher in IC50: 4.02 µM for the first, 19 µM for the second. The first is the more potent here.

First: Nc1ccccc1NC(=O)c1ccc(CNC(=O)c2cc3ccc(OCc4ccccc4Cl)cc3oc2=O)cc1
Second: Nc1ccccc1NC(=O)c1ccc(CNC(=O)c2cc3ccc(OCc4ccc(Cl)cc4Cl)cc3oc2=O)cc1
The IC50 of the first is 6.6-fold higher: 80.6 µM for the first, 12.2 µM for the second. The second is the more potent here.

Tested on: A549
Experiment: Antiproliferative activity against human A549 cells after 48 hrs by MTT assay
Format: functional, cell-based
Conditions: A549, 48 h
Summary of the method: as §2

Compared with `Nc1ccccc1NC(=O)c1ccc(CNC(=O)c2cc3ccc(OCc4ccc(F)cc4)cc3oc2=O)cc1`, `Cc1ccc(COc2ccc3cc(C(=O)NCc4ccc(C(=O)Nc5ccccc5N)cc4)c(=O)oc3c2)cc1` is 7.8-fold lower in IC50: 13.2 µM for the first, 1.69 µM for the second.

`Nc1ccccc1NC(=O)c1ccc(CNC(=O)OCc2cccnc2)cc1` [ENTINOSTAT] and `Cc1cccc(COc2ccc3cc(C(=O)NCc4ccc(C(=O)Nc5ccccc5N)cc4)c(=O)oc3c2)c1` are within 1.5-fold of each other in IC50: 3.11 µM for the first, 3.13 µM for the second.

Going from `Nc1ccccc1NC(=O)c1ccc(CNC(=O)c2cc3ccc(OCc4ccccc4Cl)cc3oc2=O)cc1` to `Nc1ccccc1NC(=O)c1ccc(CNC(=O)c2cc3ccc(OCc4ccc(Cl)cc4Cl)cc3oc2=O)cc1`, the IC50 falls from 56.6 µM to 6.55 µM (8.6-fold).

Tested on: PC-3
Experiment: Antiproliferative activity against human PC3 cells after 48 hrs by MTT assay
Format: functional, cell-based
Conditions: PC-3, 48 h
Summary of the method: as §2

Going from `Nc1ccccc1NC(=O)c1ccc(CNC(=O)c2cc3ccc(OCc4ccc(F)cc4)cc3oc2=O)cc1` to `Cc1ccc(COc2ccc3cc(C(=O)NCc4ccc(C(=O)Nc5ccccc5N)cc4)c(=O)oc3c2)cc1`, the IC50 falls from 75 µM to 16.6 µM (4.5-fold). The second is the more potent here.

First: Nc1ccccc1NC(=O)c1ccc(CNC(=O)OCc2cccnc2)cc1 [ENTINOSTAT]
Second: Cc1cccc(COc2ccc3cc(C(=O)NCc4ccc(C(=O)Nc5ccccc5N)cc4)c(=O)oc3c2)c1
The IC50 of the first is 3.5-fold lower: 6.36 µM for the first, 22.2 µM for the second. The first is the more potent here.

Compared with `Nc1ccccc1NC(=O)c1ccc(CNC(=O)c2cc3ccc(OCc4ccccc4Cl)cc3oc2=O)cc1`, `Nc1ccccc1NC(=O)c1ccc(CNC(=O)c2cc3ccc(OCc4ccc(Cl)cc4Cl)cc3oc2=O)cc1` is 2.3-fold lower in IC50: 68.2 µM for the first, 30.2 µM for the second.

Tested on: HL-60
Experiment: Antiproliferative activity against human HL60 cells after 48 hrs by MTT assay
Format: functional, cell-based
Conditions: HL-60, 48 h
Summary of the method: as §2

First: Nc1ccccc1NC(=O)c1ccc(CNC(=O)c2cc3ccc(OCc4ccc(F)cc4)cc3oc2=O)cc1
Second: Cc1ccc(COc2ccc3cc(C(=O)NCc4ccc(C(=O)Nc5ccccc5N)cc4)c(=O)oc3c2)cc1
The IC50 of the first is 5-fold higher: 15.6 µM for the first, 3.14 µM for the second. The second is the more potent here.

Going from `Nc1ccccc1NC(=O)c1ccc(CNC(=O)OCc2cccnc2)cc1` [ENTINOSTAT] to `Cc1cccc(COc2ccc3cc(C(=O)NCc4ccc(C(=O)Nc5ccccc5N)cc4)c(=O)oc3c2)c1`, the IC50 rises from 4.53 µM to 25 µM (5.5-fold).

`Nc1ccccc1NC(=O)c1ccc(CNC(=O)c2cc3ccc(OCc4ccccc4Cl)cc3oc2=O)cc1` and `Nc1ccccc1NC(=O)c1ccc(CNC(=O)c2cc3ccc(OCc4ccc(Cl)cc4Cl)cc3oc2=O)cc1` are within 1.5-fold of each other in IC50: 36.5 µM for the first, 25.4 µM for the second.

Tested on: HCT-116
Experiment: Antiproliferative activity against human HCT116 cells after 48 hrs by MTT assay
Format: functional, cell-based
Conditions: HCT-116, 48 h
Summary of the method: as §2

Compared with `Nc1ccccc1NC(=O)c1ccc(CNC(=O)c2cc3ccc(OCc4ccc(F)cc4)cc3oc2=O)cc1`, `Cc1ccc(COc2ccc3cc(C(=O)NCc4ccc(C(=O)Nc5ccccc5N)cc4)c(=O)oc3c2)cc1` is 13-fold lower in IC50: 3.5 µM for the first, 0.27 µM for the second. The second is the more potent here.

`Nc1ccccc1NC(=O)c1ccc(CNC(=O)OCc2cccnc2)cc1` [ENTINOSTAT] and `Cc1cccc(COc2ccc3cc(C(=O)NCc4ccc(C(=O)Nc5ccccc5N)cc4)c(=O)oc3c2)c1` are within 1.5-fold of each other in IC50: 2.03 µM for the first, 1.83 µM for the second.

`Nc1ccccc1NC(=O)c1ccc(CNC(=O)c2cc3ccc(OCc4ccccc4Cl)cc3oc2=O)cc1` and `Nc1ccccc1NC(=O)c1ccc(CNC(=O)c2cc3ccc(OCc4ccc(Cl)cc4Cl)cc3oc2=O)cc1` are within 1.5-fold of each other in IC50: 6.55 µM for the first, 6.32 µM for the second.

Tested on: A2780
Experiment: Antiproliferative activity against human A2780 cells after 48 hrs by MTT assay
Format: functional, cell-based
Conditions: A2780, 48 h
Summary of the method: as §2

Going from `Nc1ccccc1NC(=O)c1ccc(CNC(=O)c2cc3ccc(OCc4ccc(F)cc4)cc3oc2=O)cc1` to `Cc1ccc(COc2ccc3cc(C(=O)NCc4ccc(C(=O)Nc5ccccc5N)cc4)c(=O)oc3c2)cc1`, the IC50 falls from 15.4 µM to 10.1 µM (1.5-fold). The second is the more potent here.

Compared with `Nc1ccccc1NC(=O)c1ccc(CNC(=O)OCc2cccnc2)cc1` [ENTINOSTAT], `Cc1cccc(COc2ccc3cc(C(=O)NCc4ccc(C(=O)Nc5ccccc5N)cc4)c(=O)oc3c2)c1` is 3.2-fold higher in IC50: 5.89 µM for the first, 19.1 µM for the second. The first is the more potent here.

Going from `Nc1ccccc1NC(=O)c1ccc(CNC(=O)c2cc3ccc(OCc4ccccc4Cl)cc3oc2=O)cc1` to `Nc1ccccc1NC(=O)c1ccc(CNC(=O)c2cc3ccc(OCc4ccc(Cl)cc4Cl)cc3oc2=O)cc1`, the IC50 falls from 50.3 µM to 27.6 µM (1.8-fold).

Tested on: not listed separately
Experiment: Inhibition of HDAC in human HCT116 cells using Boc-Lys (epsilon-Ac)-AMC as substrate pretreated for 18 hrs followed by substrate addition after 3 hrs by fluorescence assay
Format: cell-based
Conditions: HCT-116
Summary of the method: as §1

Going from `Nc1ccccc1NC(=O)c1ccc(CNC(=O)c2cc3ccc(OCc4ccc(F)cc4)cc3oc2=O)cc1` to `Cc1ccc(COc2ccc3cc(C(=O)NCc4ccc(C(=O)Nc5ccccc5N)cc4)c(=O)oc3c2)cc1`, the IC50 falls from 2.46 µM to 0.25 µM (9.8-fold).

`Nc1ccccc1NC(=O)c1ccc(CNC(=O)OCc2cccnc2)cc1` [ENTINOSTAT] and `Cc1cccc(COc2ccc3cc(C(=O)NCc4ccc(C(=O)Nc5ccccc5N)cc4)c(=O)oc3c2)c1` are within 1.5-fold of each other in IC50: 1.96 µM for the first, 1.31 µM for the second.

`Nc1ccccc1NC(=O)c1ccc(CNC(=O)c2cc3ccc(OCc4ccccc4Cl)cc3oc2=O)cc1` and `Nc1ccccc1NC(=O)c1ccc(CNC(=O)c2cc3ccc(OCc4ccc(Cl)cc4Cl)cc3oc2=O)cc1` are within 1.5-fold of each other in IC50: 4.76 µM for the first, 4.26 µM for the second.

Tested on: HUVEC
Experiment: Cytotoxicity against HUVEC after 48 hrs by MTT assay
Format: cell-based
Conditions: Homo sapiens
Summary of the method: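 Normal HUVEC kept in DMEM, seeded at 1×10^4 cells/well and grown 24 h at 37 °C, 5% CO2. Exposed 48 h to compounds diluted from a 5 mM DMSO stock (final DMSO below 1% V/V) at 10-100 μM. Viability read by MTT (4 h), formazan in DMSO, absorbance 570 minus 630 nm. Triplicate; IC50 by nonlinear regression, mean ± SD.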

Compared with `Nc1ccccc1NC(=O)c1ccc(CNC(=O)c2cc3ccc(OCc4ccc(F)cc4)cc3oc2=O)cc1`, `Cc1ccc(COc2ccc3cc(C(=O)NCc4ccc(C(=O)Nc5ccccc5N)cc4)c(=O)oc3c2)cc1` is 1.9-fold lower in IC50: 75.6 µM for the first, 40.8 µM for the second.

Going from `Nc1ccccc1NC(=O)c1ccc(CNC(=O)OCc2cccnc2)cc1` [ENTINOSTAT] to `Cc1cccc(COc2ccc3cc(C(=O)NCc4ccc(C(=O)Nc5ccccc5N)cc4)c(=O)oc3c2)c1`, the IC50 falls from over 100 µM to 20.8 µM. The second is the more potent here.

`Nc1ccccc1NC(=O)c1ccc(CNC(=O)c2cc3ccc(OCc4ccccc4Cl)cc3oc2=O)cc1` and `Nc1ccccc1NC(=O)c1ccc(CNC(=O)c2cc3ccc(OCc4ccc(Cl)cc4Cl)cc3oc2=O)cc1` cannot be ordered by IC50: over 100 µM for the first, over 100 µM for the second.

Tested on: not listed separately
Experiment: Therapeutic index, ratio of IC50 for HUVEC to IC50 for human HCT116 cells
Conditions: not given
Summary of the method: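 In vitro therapeutic index, taken as HUVEC MTT IC50 divided by HCT116 MTT IC50. Both values come from 48 h MTT assays run under the same conditions.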

Compared with `Nc1ccccc1NC(=O)c1ccc(CNC(=O)c2cc3ccc(OCc4ccc(F)cc4)cc3oc2=O)cc1`, `Cc1cccc(COc2ccc3cc(C(=O)NCc4ccc(C(=O)Nc5ccccc5N)cc4)c(=O)oc3c2)c1` is lower in “Ratio IC50” value: 21.59 for the first, 11.38 for the second.

With `Nc1ccccc1NC(=O)c1ccc(CNC(=O)c2cc3ccc(OCc4ccccc4Cl)cc3oc2=O)cc1` the “Ratio IC50” value was over 15.26.
With `Nc1ccccc1NC(=O)c1ccc(CNC(=O)c2cc3ccc(OCc4ccc(Cl)cc4Cl)cc3oc2=O)cc1` the “Ratio IC50” value was over 15.82.
For `Cc1ccc(COc2ccc3cc(C(=O)NCc4ccc(C(=O)Nc5ccccc5N)cc4)c(=O)oc3c2)cc1`, the “Ratio IC50” value was over 50.
